Screening results deposited in PubChem by The Scripps Research Institute Molecular Screening Center.
Compounds with a hit are over-represented: about 3% of the library has one in this group of screens.
CHRM4 antagonist – human M4 muscarinic receptor antagonists, primary screen, CHO cells, Fluo-8 calcium fluorescence | Muscarinic acetylcholine receptor M4 (Homo sapiens), P08173 | CHO-hM4 cells, ACh EC80 | inhibition, % at 3 µM | 0.73% of 360,000 active | AID 624125, 2012;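 active = inhibition above its plate's cutoff, the mean inhibition of sample wells plus 3 SD, cut at about 27% in these data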;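 note: 0% = acetylcholine EC80 with DMSO and 100% = DMSO without agonist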
M4 PAM – human M4 muscarinic receptor positive allosteric modulators, primary screen, CHO-K1 cells, Fluo-8 calcium fluorescence | AID 624126, 2012 | 0.4% of 360,000 active | CHO-K1 hM4/Gqi5, ACh EC20; 0% = ACh EC20, 100% = maximal ACh | activation, % at 3 µM | Muscarinic acetylcholine receptor M4 (Homo sapiens), P08173;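 active = activation above its plate's cutoff, the mean activation of sample wells plus 3 SD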
TAAR1 ag – human TAAR1 agonists, primary screen, Fluo-8 calcium fluorescence, CHO RD-HGA16 cells; Trace amine-associated receptor 1 (Homo sapiens), Q96RJ0; vehicle wells 0%, saturating PEA agonist 100%; activation, % at 3 µM; 0.99% of 360,000 active;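 active = activation above the mean activation of all test compounds in the run plus 3 SD, cut at about 38% in these data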
Target sequence (Q96RJ0 whole entry, looked up): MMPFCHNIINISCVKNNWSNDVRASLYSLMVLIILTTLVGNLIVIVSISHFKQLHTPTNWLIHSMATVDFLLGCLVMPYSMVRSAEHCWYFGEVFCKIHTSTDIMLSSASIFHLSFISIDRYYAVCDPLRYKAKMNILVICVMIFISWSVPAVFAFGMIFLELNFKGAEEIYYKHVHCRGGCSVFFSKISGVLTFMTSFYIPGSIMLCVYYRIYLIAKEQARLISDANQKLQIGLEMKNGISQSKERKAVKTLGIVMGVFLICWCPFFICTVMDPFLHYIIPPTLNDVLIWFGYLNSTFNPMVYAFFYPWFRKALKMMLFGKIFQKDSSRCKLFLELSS
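Test system: RD-HGA16 (CHO) cells co-expressing Gα16 and hTAAR1 | Doses: Single dose, 3 µM | Schedule: 17-24 h seeding, 75 min 37 °C dye, 30 min RT | Evaluation: % activation from peak over basal fluorescence ratio, DMSO-to-PEA scaled | Technique: Kinetic Fluo-8 calcium fluorescence | Benchmarks: Low control DMSO, high control PEA (EC100)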
TAAR1 antagonist – human TAAR1 antagonists, primary screen, Fluo-8 calcium fluorescence, CHO RD-HGA16 cells. Trace amine-associated receptor 1 (Homo sapiens), Q96RJ0. antagonist. inhibition, % at 3 µM. 1.5% of 360,000 active. AID 624466, 2012;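 active = inhibition above a per-plate cutoff, the mean inhibition of test compounds on that plate plus 3 SD, cut at about 49% in these data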;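 note: 0% = DMSO plus EC80 beta-PEA response and 100% = DMSO alone without agonist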
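Material: CHO RD-HGA16 cells bearing hTAAR1; compound dosing: one-point dosing, 3 µM nominal final; schedule: dye loading 75 min at 37 °C, then 30 min room temperature; measured by: calcium fluorescence with Fluo-8; control set: vehicle and agonist controls; replication: n of 1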
M4 ag – human M4 muscarinic receptor agonists, primary screen, CHO-K1 cells, Fluo-8 calcium fluorescence; Muscarinic acetylcholine receptor M4 (Homo sapiens), P08173; CHO-K1 hM4/Gqi5; vehicle 0%, full acetylcholine response 100%; activation, % at 3 µM; 0.14% of 360,000 active;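 active = activation above the run mean over all test wells plus 3 SD, cut at about 32% in these data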;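 note: peak over basal fluorescence ratio per well then scaled between controls; 0% = DMSO wells and 100% = acetylcholine at EC100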
nonsel antag count – nonselective antagonists in TAAR1 counter-screen cells, counter-screen for hTAAR1 antagonist project, cell-based, fluorescence, calcium; shares compounds with TAAR1 antagonist; counterscreen cell line, antagonist mode; inhibition, % at 3 µM; 77% of 2,400 active; AID 651780, 2012; in the data active = inhibition above about 22%;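 note: CHO-Ga16 host cells stimulated with ATP at an EC80 level; 0% = agonist EC80 plus vehicle and 100% = vehicle without agonist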
TAAR1 antag conf – human TAAR1 antagonists, retest of hits, confirmation, cell-based, fluorescence; TAAR1-expressing cells, fluorescence antagonist read-out; AID 651785, 2012; inhibition, % at 3 µM; 40% of 2,400 active; shares compounds with TAAR1 antagonist; in the data active = inhibition above about 49%;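 note: CHO-Ga16 host cells challenged with agonist PEA near its EC80; 0% = agonist at EC80 plus vehicle and 100% = vehicle with no agonist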
Ga16 ag counter – calcium activation in Ga16-expressing cells, counter-screen for TAAR1 antagonist project, cell-based, fluorescence; shares compounds with TAAR1 antagonist; agonist counterscreen; activation, % at 3 µM; 18% of 2,400 active; AID 651953, 2012; in the data active = activation above about 12%;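 note: 0% = vehicle wells and 100% = saturating stimulus response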
TAAR1 ag count – TAAR1 activation by candidate antagonists – cell-based, fluorescence, counter-screen for TAAR1 antagonist project | shares compounds with TAAR1 antagonist | hTAAR1 cell line, agonist mode | activation, % at 3 µM | 2% of 2,400 active; in the data active = activation above about 37%;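 note: CHO cells stably expressing TAAR1 with calcium dye readout; 0% = DMSO vehicle and 100% = full agonist response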
Numbers without * were called inactive; . = no result shown.

SMILES	CHRM4 antagonist	M4 PAM	TAAR1 ag	TAAR1 antagonist	M4 ag	nonsel antag count	TAAR1 antag conf	Ga16 ag counter	TAAR1 ag count
Cc1ccccc1OCc1nc2ccccc2c(=O)n1/N=C/c1cn[nH]c1-c1ccccc1	22	-24	12	64*	18	27*	56*	5	7
O=C(c1nn(Cc2ccccc2)c(=O)c2ccccc12)N1CCN(C/C=C/c2ccccc2)CC1	6	-6	10	50*	4	18	27	3	4
C[C@]12CC[C@H]3C(=CCc4cc(O)ccc43)[C@@H]1CCC2=O	11	-15	16	83*	22	35*	59*	12*	13
COc1ccc(-c2nc3ccc(C)cn3c2NCc2ccc3c(c2)OCO3)cc1	-15	-5	6	32	6	.	.	.	.
Nc1[nH]c(C(=O)c2ccc(Br)cc2)c(-c2ccc(F)cc2)c1C(=O)NCCc1c[nH]c2ccccc12	.	.	1	-8	.	.	.	.	.
CCOc1ccc(C(CC(=O)O)NC(=O)C(c2ccccc2)c2ccccc2)cc1OC (stereo unspecified)	10	-3	0	63*	0	-2	-5	4	1
COC(=O)[C@H]1C[C@H](OC(=O)Nc2cccs2)[C@@]2(O)CN(S(=O)(=O)c3ccc(C)cc3)CC2[C@H]1C(=O)OC (stereo partly specified)	-9	5	5	3	2	.	.	.	.
CC(C)CC(C(=O)NC1CCCC1)N(Cc1cccs1)C(=O)c1snc(C(N)=O)c1N (stereo unspecified)	-4	-4	7	55*	11	29*	40	6	3
O=C(NCc1ccccc1)C1=C[C@H](c2coc3ccccc3c2=O)C[C@H](OCc2ccc(CO)cc2)O1	4	-3	19	32	8	.	.	.	.
COc1ccc(S(=O)(=O)N(CC(=O)Nc2ccc3c(c2)OCO3)c2ccccc2OC)cc1	0	5	14	69*	11	27*	56*	6	6
Cc1ccc(SC2=C[C@@]3(O)CC[C@@H](O)[C@@](Sc4ccc(C)cc4)(C2=O)[C@H]3O)cc1	10	2	-1	-12	1	.	.	.	.
CCOc1ccc(CN(C)CC(=O)Nc2cccc(S(=O)(=O)N(C)c3ccccc3)c2)cc1	4	-11	0	6	9	.	.	.	.
COC(=O)c1sccc1S(=O)(=O)Nc1ccc(Cl)cc1	10	-18	6	-1	10	.	.	.	.
O=C(NCCc1ccccc1)c1ccc2c(c1)S(=O)(=O)c1ccccc1C2=O	3	1	16	52*	11	21	46	7	6
O=S(=O)(c1ccc(F)cc1)N1CCN(Cc2nnc(-c3ccccc3)o2)CC1	12	4	-3	73*	2	14	2	4	7
Cc1ccc(CNC(=O)c2cc(-c3ccccc3C)nn2CC2CC(c3cccnc3)=NO2)cc1 (stereo unspecified)	14	-9	12	64*	13	26*	34	5	10
O=C(Cc1n[nH]c(=O)c2ccccc12)OCC(=O)c1ccc2c(c1)OCCO2	-4	6	6	2	5	.	.	.	.
COC(=O)c1cc2c(c3c4cc(OC)ccc4n(S(=O)(=O)c4ccc(OC)cc4)c13)C(=O)N(Cc1ccccc1)C2	.	.	0	-24	.	.	.	.	.
O=C(Nc1nc(-c2ccc3ccccc3c2)cs1)C1CCN(S(=O)(=O)c2cccs2)CC1	16	-7	0	104*	1	15	3	3	4
COc1ccc(Sc2ccc(-c3nc4cnccn4c3NC3CCCCC3)cc2OC)cc1	-8	5	10	58*	1	29*	41	4	4
Cc1cc(Br)cn2c(Cc3cccc(F)c3)c(-c3ccc(Cl)cc3)nc12	-8	0	-1	16	-1	.	.	.	.
CN(CC(=O)Nc1cccc(F)c1)C(=O)c1cc(-c2ccccc2)nc2ccccc12	8	-5	5	72*	21	31*	49*	9	5
CCOc1ccc(CCn2c(-c3ccco3)nc3ccccc3c2=O)cc1OCC	11	-16	13	58*	14	31*	45	7	6
Cc1csc2ncnc(N3CCN(C(=S)Nc4ccc(C(F)(F)F)cc4)CC3)c12	8	-10	1	-41	12	.	.	.	.
O=C(CSc1ccc(Cl)cc1)N1CCN(c2ccc(Cl)cc2[N+](=O)[O-])CC1	8	-10	2	67*	8	25*	45	4	1
SMILES	CHRM4 antagonist	M4 PAM	TAAR1 ag	TAAR1 antagonist	M4 ag	nonsel antag count	TAAR1 antag conf	Ga16 ag counter	TAAR1 ag count
CCOC(=O)c1c(C)[nH]c(C(=O)N/N=C/c2cccc(OC)c2)c1C	2	-4	17	55*	9	21	41	11	12
O=C(Nc1ccc(Cl)c(Cl)c1)Nc1nnc(-c2ccncc2)s1	6	1	1	-1	2	.	.	.	.
CCCCNc1c(-c2ccc(OC)c(SC3CCCCC3)c2)nc2cc(C)ccn12	29*	-12	9	84*	7	40*	49*	4	10
COc1ccc(C(=O)Nc2cccc(-c3ccc(N4CCOCC4)nn3)c2)cc1	0	-7	8	25	12	.	.	.	.
CNC(=O)c1[nH]cnc1C(=O)N[C@@H](CCCCNC(=O)OC(C)(C)C)C(=O)OC(C)(C)C	6	-4	8	16	8	.	.	.	.
CCOc1ccc(OCCSc2nc3ccccc3c(=O)[nH]2)cc1	11	4	33	63*	-1	9	26	8	16
OC(COCc1ccc2c(c1)OCO2)CN1CCCCC1 (stereo unspecified)	-13	4	3	10	0	.	.	.	.
COc1ccc(CCC(=O)NCCS(=O)(=O)N2CCN(c3ccccc3OC)CC2)cc1	1	-13	17	59*	31	34*	52*	14*	13
